Assay results from PubChem BioAssay AID504859 (Broad Institute, 2011).
The source made the active and inactive calls.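 The calls were made as follows: active = tumorsphere count inhibition of at least 15% in the mean or in any single replicate; inactive = the rest.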

Test system: SUM159 tumorsphere formation, imaging, 9 days
Test: inhibition of SUM159 tumorsphere formation, confirmation, orthogonal assay for breast cancer stem cell project, imaging, single point, dry powder, set 2 (AID 504859)
Details: at 20 µM; active compounds read high
In short: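 Assay system: SUM159 tumorsphere culture; input: 1000 cells per well; compound dosing: single point, 200 nL test compound pinned per well; times: culture incubation at 37 °C under 5% CO2; detection: 2x transmitted-light imaging, 9 sites; plate: Low-attachment multiwell plate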

Row | Structure (SMILES) | inhibition
1 | Cc1ccc(/C=C/C(=O)NC2=NCCS2)cc1 | -19.9% (inactive)
2 | COc1ccc(/C=C/C(=O)NC2=NCCS2)c(OC)c1 | 3.49% (inactive)
3 | Cc1csc(NC(=O)c2ccc(COc3ccccc3)o2)n1 | 19.1%
4 | Cc1csc(NC(=O)c2ccc(COc3cccc(Cl)c3)o2)n1 | 5.07% (inactive)
5 | CCc1ccc(/C=C/C(=O)NC2=NCCS2)cc1 | 0.128% (inactive)
6 | CC(C)c1ccc(/C=C/C(=O)NC2=NCCS2)cc1 | 15.4%
7 | O=C(/C=C/c1ccc(-c2ccccc2)cc1)NC1=NCCS1 | 20.5%
8 | O=C(NC1CCCC1)c1ccc(COc2ccccc2)o1 | 11% (inactive)
9 | Cc1csc(NC(=O)c2ccc(COc3cccc(OC(F)(F)F)c3)o2)n1 | -1.1% (inactive)
10 | O=C(/C=C/c1ccc(Cl)c(Cl)c1)NC1=NCCS1 | 2.48% (inactive)
11 | Cc1csc(NC(=O)c2ccc(COc3ccccc3F)o2)n1 | 1.67% (inactive)
